Legend:
IKZF2 [1] = target: T1, IKZF2 (Homo sapiens, UniProt Q96SW2+Q9UKS7); assay: IKZF2 HiBiT degradation assay in HEK293 cells; assay type: cell-based; settings: for Dmax: HEK293, read-out: IKZF2 degradation Dmax
PK study in rats = assay type: in vivo; settings: male, Sprague Dawley, rat, plasma, po, 3 mg/kg
PK study in mice = assay type: in vivo; settings: male, ICR, mouse, plasma, po, 3 mg/kg
IL-2 = IL-2 production in Jurkat cells; assay type: cell-based, human; settings: Jurkat stimulated with anti-CD3/CD28, bead-to-cell ratio 1:4
hERG channel = hERG channel (Homo sapiens, UniProt Q12809); assay: hERG channel inhibition, manual patch-clamp; assay type: cell-based
Chain of hERG channel (Q12809 whole entry): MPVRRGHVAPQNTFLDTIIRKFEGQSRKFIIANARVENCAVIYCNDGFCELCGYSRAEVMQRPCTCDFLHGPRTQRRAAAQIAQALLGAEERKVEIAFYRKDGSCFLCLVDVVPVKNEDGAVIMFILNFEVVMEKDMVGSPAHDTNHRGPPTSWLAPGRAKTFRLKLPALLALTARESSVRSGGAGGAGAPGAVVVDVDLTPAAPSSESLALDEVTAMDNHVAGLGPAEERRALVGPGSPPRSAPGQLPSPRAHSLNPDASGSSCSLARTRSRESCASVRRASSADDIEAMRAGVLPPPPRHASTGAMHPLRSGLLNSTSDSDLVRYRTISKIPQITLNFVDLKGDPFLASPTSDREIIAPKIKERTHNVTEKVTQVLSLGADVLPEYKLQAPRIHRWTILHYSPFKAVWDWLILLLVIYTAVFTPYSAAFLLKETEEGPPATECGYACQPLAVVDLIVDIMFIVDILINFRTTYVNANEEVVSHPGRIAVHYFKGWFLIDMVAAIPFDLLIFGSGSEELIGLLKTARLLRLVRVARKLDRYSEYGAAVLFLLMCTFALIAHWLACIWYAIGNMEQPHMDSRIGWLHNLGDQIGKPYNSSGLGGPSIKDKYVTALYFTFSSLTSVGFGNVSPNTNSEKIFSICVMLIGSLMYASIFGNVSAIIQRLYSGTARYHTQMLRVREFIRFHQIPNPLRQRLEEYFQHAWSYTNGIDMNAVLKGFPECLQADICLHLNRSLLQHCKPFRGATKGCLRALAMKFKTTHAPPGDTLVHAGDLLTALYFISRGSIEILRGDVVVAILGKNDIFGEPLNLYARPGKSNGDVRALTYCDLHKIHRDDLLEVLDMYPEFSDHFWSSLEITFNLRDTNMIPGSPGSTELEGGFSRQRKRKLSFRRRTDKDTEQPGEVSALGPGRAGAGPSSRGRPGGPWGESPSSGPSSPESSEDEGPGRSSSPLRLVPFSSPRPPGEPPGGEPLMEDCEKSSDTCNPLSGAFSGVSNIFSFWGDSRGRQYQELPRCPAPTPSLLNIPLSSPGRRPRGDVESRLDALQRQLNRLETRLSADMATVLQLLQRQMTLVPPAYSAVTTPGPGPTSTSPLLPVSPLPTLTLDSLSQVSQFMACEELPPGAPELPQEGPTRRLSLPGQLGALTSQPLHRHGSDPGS

IKZF2 [2] = target: T1, IKZF2; assay: IKZF2 FACS assay in primary human Tregs; assay type: cell-based; settings: read-out: IKZF2 degradation Dmax in human Treg cells
How it was run: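 Thawed human PBMCs were resuspended in RPMI with 10% FBS and 1% P/S. They were treated with test compound at 0.05 nM to 1 μM, with DMSO as vehicle control, for 3 or 6 h. IKZF2 in Treg cells was then assessed by FACS under a defined gating strategy.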

SALL4 = SALL4 (Homo sapiens, UniProt Q9UJQ4); assay: SALL4 HiBiT degradation assay in HEK293 cells; assay type: cell-based
Chain of SALL4 (Q96SW2 whole entry partner): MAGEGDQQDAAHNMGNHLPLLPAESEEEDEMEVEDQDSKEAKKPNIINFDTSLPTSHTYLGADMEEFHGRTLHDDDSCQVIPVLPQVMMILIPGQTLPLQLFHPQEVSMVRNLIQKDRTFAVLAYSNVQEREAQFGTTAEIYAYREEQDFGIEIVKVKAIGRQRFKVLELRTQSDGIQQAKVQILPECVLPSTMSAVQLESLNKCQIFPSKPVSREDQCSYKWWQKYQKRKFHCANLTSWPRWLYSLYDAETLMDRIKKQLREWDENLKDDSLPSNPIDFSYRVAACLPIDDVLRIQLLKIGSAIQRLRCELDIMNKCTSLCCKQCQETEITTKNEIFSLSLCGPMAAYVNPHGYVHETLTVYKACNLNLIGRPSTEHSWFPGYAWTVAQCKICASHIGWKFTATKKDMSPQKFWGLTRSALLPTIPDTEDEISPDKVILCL
Chain of SALL4 (Q16531 whole entry partner): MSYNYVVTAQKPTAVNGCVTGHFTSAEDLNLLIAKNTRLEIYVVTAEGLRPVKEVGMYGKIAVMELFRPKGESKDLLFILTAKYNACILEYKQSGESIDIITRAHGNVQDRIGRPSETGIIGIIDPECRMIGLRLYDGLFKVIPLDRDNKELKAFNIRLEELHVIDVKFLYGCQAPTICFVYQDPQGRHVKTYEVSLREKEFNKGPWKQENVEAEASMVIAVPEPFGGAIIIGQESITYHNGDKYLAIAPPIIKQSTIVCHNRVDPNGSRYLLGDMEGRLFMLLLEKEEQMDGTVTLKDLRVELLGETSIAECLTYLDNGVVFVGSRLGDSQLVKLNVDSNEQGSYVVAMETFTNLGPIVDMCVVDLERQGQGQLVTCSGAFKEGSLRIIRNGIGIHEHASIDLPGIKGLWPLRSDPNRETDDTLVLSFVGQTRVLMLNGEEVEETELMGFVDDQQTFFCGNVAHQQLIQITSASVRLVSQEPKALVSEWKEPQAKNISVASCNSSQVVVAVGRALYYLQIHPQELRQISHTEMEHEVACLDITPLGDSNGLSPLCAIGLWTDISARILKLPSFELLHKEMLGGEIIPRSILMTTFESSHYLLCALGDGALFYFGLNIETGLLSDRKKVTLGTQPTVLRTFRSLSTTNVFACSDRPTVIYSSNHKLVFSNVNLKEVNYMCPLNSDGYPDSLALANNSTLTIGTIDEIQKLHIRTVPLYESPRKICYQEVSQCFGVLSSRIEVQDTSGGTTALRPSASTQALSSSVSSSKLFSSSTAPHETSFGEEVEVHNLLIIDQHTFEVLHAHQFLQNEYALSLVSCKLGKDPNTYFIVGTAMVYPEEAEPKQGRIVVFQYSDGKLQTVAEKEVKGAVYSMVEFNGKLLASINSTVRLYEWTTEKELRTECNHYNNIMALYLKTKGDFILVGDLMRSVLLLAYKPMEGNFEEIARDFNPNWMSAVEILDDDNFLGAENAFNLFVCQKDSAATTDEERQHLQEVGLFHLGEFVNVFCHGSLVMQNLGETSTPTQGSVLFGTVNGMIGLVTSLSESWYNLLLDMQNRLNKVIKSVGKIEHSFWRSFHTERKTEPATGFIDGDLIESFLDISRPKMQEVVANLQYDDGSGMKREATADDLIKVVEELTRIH
Chain of SALL4 (Q9UJQ4 whole entry): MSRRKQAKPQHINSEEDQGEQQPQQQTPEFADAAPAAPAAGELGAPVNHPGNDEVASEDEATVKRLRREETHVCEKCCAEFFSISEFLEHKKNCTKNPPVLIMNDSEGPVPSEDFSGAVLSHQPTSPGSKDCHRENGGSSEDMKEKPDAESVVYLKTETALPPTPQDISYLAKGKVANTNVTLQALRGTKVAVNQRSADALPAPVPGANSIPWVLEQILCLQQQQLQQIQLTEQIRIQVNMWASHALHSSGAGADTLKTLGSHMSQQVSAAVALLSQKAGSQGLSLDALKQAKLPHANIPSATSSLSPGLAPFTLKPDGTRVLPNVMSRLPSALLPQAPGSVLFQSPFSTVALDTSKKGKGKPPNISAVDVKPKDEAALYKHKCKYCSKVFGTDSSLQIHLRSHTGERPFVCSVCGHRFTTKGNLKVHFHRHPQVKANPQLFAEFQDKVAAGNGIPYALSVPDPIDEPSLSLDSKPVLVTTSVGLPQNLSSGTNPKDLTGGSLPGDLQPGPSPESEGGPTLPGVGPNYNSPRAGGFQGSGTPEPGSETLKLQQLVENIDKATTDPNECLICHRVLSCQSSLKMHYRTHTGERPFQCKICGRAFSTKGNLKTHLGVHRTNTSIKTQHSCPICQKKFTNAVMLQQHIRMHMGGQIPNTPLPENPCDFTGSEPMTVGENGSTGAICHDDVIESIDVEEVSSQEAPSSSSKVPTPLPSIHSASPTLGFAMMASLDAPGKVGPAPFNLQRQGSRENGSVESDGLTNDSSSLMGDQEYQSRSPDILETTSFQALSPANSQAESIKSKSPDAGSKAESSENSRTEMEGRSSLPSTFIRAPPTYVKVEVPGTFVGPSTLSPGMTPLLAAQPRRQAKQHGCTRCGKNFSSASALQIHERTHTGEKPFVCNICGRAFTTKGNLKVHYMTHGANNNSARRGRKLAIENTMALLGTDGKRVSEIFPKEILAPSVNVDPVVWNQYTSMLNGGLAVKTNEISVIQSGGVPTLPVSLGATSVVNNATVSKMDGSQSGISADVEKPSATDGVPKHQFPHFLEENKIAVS
How it was run: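 Each HiBiT-tagged target construct was integrated into the FRT site by the FLP-IN system, and integration was checked by lytic HiBiT detection. Cells got test compound at 0.017 nM to 10 µM, with DMSO as vehicle control, for 6 h. HiBiT signal was then read by lytic luminescence detection. DC50 and Dmax came from a four-parameter dose-response fit.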

T1 sequence (Q9UKS7 whole entry): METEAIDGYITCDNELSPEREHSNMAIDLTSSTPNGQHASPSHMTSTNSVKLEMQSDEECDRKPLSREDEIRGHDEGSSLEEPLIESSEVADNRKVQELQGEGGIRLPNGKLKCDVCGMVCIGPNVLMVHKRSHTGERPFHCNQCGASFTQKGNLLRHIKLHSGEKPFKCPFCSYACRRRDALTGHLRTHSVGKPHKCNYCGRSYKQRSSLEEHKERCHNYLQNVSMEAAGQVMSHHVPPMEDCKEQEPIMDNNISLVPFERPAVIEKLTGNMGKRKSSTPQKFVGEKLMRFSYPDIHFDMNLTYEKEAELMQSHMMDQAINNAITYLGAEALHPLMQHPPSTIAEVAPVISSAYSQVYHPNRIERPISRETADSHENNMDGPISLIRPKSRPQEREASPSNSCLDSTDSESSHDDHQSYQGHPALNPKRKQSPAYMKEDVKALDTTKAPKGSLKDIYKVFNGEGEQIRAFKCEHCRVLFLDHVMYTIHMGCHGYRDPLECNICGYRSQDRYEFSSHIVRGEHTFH
T1 sequence (Q96SW2 whole entry): as the sequence (Q96SW2 whole entry partner) above
T1 sequence (Q16531 whole entry partner): as the sequence (Q16531 whole entry partner) above

Structure (SMILES): O=C1CCC(N2Cc3c(ccc4c3OCC43CCN(Cc4ccccc4)CC3(F)F)C2=O)C(=O)N1 (stereo not drawn) [Compound 12]
- Dmax (IKZF2 [1]): 68%

Structure (SMILES): O=C1CCC(N2Cc3c(ccc4c3OCC43CCN(Cc4ccccc4)CC3)C2=O)C(=O)N1 (stereo not drawn) [Compound 5]
- AUC (PK study in rats): 1170 ng·h/mL
- AUC (PK study in mice): 1340 ng·h/mL

Structure (SMILES): O=C1CCC(N2Cc3c(ccc4c3OCC43CCCN(Cc4ccccc4)CC3)C2=O)C(=O)N1 (stereo not drawn) [Compound 9]
- Dmax (IKZF2 [1]): 17%

Structure (SMILES): O=C1CCC(N2Cc3c(ccc4c3OCC43CCN(Cc4ccccn4)CC3)C2=O)C(=O)N1 (stereo not drawn) [Compound 14]
- Dmax (IKZF2 [1]): 64%

Structure (SMILES): O=C1CCC(N2Cc3c(ccc4c3OCC43CCN(Cc4ccccc4)C3)C2=O)C(=O)N1 (stereo not drawn) [Compound 8]
- Dmax (IKZF2 [1]): 33%

Structure (SMILES): O=C1CCC(N2Cc3c(ccc4c3OCC43CCN(CC4CCCCC4)CC3)C2=O)C(=O)N1 (stereo not drawn) [Compound 13]
- Dmax (IKZF2 [1]): 69%

Structure (SMILES): O=C1CCC(N2Cc3c(ccc4c3OCC43CCC(Oc4ccccc4)CC3)C2=O)C(=O)N1 (stereo not drawn) [Compound 7]
- Dmax (IKZF2 [1]): 38%

Structure (SMILES): O=C1CCC(N2Cc3cc(C4CCN(Cc5ccccc5)CC4)ccc3C2=O)C(=O)N1 (stereo not drawn) [DKY709]
- IL-2 concentration in the supernatant (in words) (IL-2): increase in IL-2 concentration in the supernatant
- hERG inhibition IC30 (hERG channel): 3000 nM
- Dmax (IKZF2 [1]): 73%
- time to reach maximal IKZF2 degradation (Dmax plateau) (IKZF2 [1]; IKZF2 HiBiT, HEK293): > 6 h
- DC50 (IKZF2 [1]; read-out: IKZF2 degradation DC50, HiBiT, HEK293, 6 h): 1.5 nM
- Dmax (IKZF2 [2]): 73%
- Dmax (SALL4; HEK293, read-out: SALL4 degradation Dmax): 55%
- DC50 (SALL4; read-out: SALL4 degradation DC50, HiBiT, HEK293, 6 h): 4.9 nM

Structure (SMILES): O=C1CCC(N2Cc3c(ccc4c3OCCC43CCN(Cc4ccccc4)CC3)C2=O)C(=O)N1 (stereo not drawn) [Compound 10]
- Dmax (IKZF2 [1]): 39%

Structure (SMILES): O=C1CCC(N2Cc3c(ccc4c3OCC43CCN(Cc4ccsc4)CC3)C2=O)C(=O)N1 (stereo not drawn) [Compound 15]
- Dmax (IKZF2 [1]): 84%

— PMC12046021 (Nature Communications, 2025)
